“And” between values parts separate entries of the source, which are not always exact repeats. Equal entries are not always repeated. The whole screen tested about 350,000 compounds, of which about 740 (0.21%) were called active.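 The calls were made as follows: active = every replicate reaching activation of at least 50%, whatever the mean replicate activation; inconclusive = replicates that disagree or another doubt; inactive = the rest.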 The sample as a whole holds a higher share of actives than the screen did.

The nature of this experiment: increased acetylated PGC1a in cells – cell-based, U2OS, AlphaScreen, signal-increasing mode, PGC1a modulator project, primary screen (AID 651723). The following applies: U2OS PGC1a acetylation AlphaScreen, overnight; at 15.6 µM; stronger effect = higher value. The method, boiled down: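 System: flag-PGC1a/GCN5 U2OS cells / Input: 7000 cells/well / Compound: single test concentration per compound / Incubation: overnight compound treatment, 37 °C / Technique: AlphaScreen on lysates with anti-acetyl-lysine antibody, acceptor and donor beads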
On to `CC(C)C(OC(=O)c1cccs1)C(=O)NC1CCCCC1` (stereo not given), for which the activation was 90.6% (active). Then `O=C(Nc1ccc2c(c1)OCO2)N[C@H]1CC[C@H](CCNC(=O)C2CCC2)O[C@@H]1CO`, with -46.2% (inactive); and `Cc1nc(Nc2ccc3c(c2)OCCO3)c2nnn(Cc3ccccc3Cl)c2n1`, with -56.2% (inactive); and `COCCNC(=O)CSc1nc2c(n1-c1ccccc1)CCCC2`, with -43.7% (inactive). Then `Cc1csc(NC(=O)NC2(C(F)(F)F)Oc3ccccc3O2)n1`, with 74.6% (active); and `Cc1cccc(NC(=O)c2ccc([N+](=O)[O-])o2)c1`, with 149% (active); and `COc1ccc(-c2ccc(CCC(=O)O)n2NC(=O)c2ccc(C(C)(C)C)cc2)cc1`, with -43.5% (inactive). Then `O=C(Cc1ccccc1)N1N=C(c2ccncc2)CC1(O)C(F)(F)F` (stereo not given), with -50% (inactive); and `COc1ccc(N(Cc2cc3cc(OC)ccc3[nH]c2=O)S(C)(=O)=O)cc1`, with 69.9% (active).

Regarding `CCCCC(=O)Nc1ccc(C(=O)NCCCn2ccnc2)cc1`, the activation was 71.6% (active). To `CC(C)NC(=O)Nc1ccc2c(c1)C(=O)N([C@@H](C)CO)C[C@@H](C)[C@H](CN(C)S(=O)(=O)c1ccccc1)OCCCC[C@@H](C)O2` belongs -124% (inactive).

Consider `CN1/C(=C\C(=O)c2oc3ccccc3c2N)C(C)(C)c2ccccc21`, for which the activation was -86.9% (inactive). Turning to `Cc1noc(C)c1S(=O)(=O)N(C)C[C@H]1Oc2ccc(NS(=O)(=O)c3cccs3)cc2C(=O)N([C@H](C)CO)C[C@H]1C`, the activation was -48% (inactive). To `N=C1C(c2nc3ccccc3s2)=C(O)CN1NC(=O)c1ccc([N+](=O)[O-])cc1` belongs -100% (inactive); to `CC1(C)CCSC(/C=C/c2ccccc2)=N1`, 183% (active). Then `Cc1cc(C(=O)N/N=C\C(Br)=C\c2ccccc2)c(C)o1`, with 85.5% (active); and `Cc1cc(C)n(-c2nc(O)cc(=O)[nH]2)n1`, with -36.3% (inactive); and `Cc1nc(SCC(=O)NC2CCCC2)[nH]c(=O)c1C`, with -42.3% (inactive).

As to `CCOC(=O)c1c(-c2ccc(C)cc2C)csc1NC(=O)CSc1nnnn1C`, the activation was -46.2% (inactive).

For the compound `C[C@@H]1CCCCO[C@@H](CN(C)CC2CC2)[C@H](C)CN([C@H](C)CO)C(=O)c2cc(NS(=O)(=O)c3ccccc3)ccc2O1`, the activation is -56.4% (inactive). `O=S(=O)(NCc1ccccc1Br)c1ccccc1Br`: the activation was 55.2% (active).

In the case of `CCOCCc1nn2c(=O)cc(CSCC(=O)Nc3cccc(C)c3C)nc2s1`, the activation is -38.7% (inactive). Then `CC/C(=N\NC(=O)c1ccccc1Cl)c1ccc(Br)s1`, with -82.8% (inactive); and `O=C(CSc1nnc(Cn2cnc3ccccc32)o1)c1ccccc1`, with 59.8% (active). To `CCOc1ccccc1CN1CCN(C2CCC2)CC1CCO` (stereo not given) belongs -74.8% (inactive); to `CCOC(=O)c1c(NC(=O)CSc2cn(CC)c3ccccc23)sc2c1CCC2`, 67.2% (active). To `Cc1[nH]c(=O)c(C(=O)/C=C/c2ccccc2)c2c1CCCC2` belongs -53.2% (inactive).

In the case of `COc1ccc(C2CC(c3cccs3)=NN2c2nc(C)c(C(C)=O)s2)cc1OC` (stereo not given), the activation was 83.1% (active). Regarding `COc1ccc(C#Cc2ccc([C@H]3[C@@H](CO)N4CCCCN(C(=O)Nc5ccccc5)C[C@H]34)cc2)cc1`, the activation is 77.7% (active).

In the case of `CC(=O)NC1CCN(CC(=O)Nc2nccs2)CC1`, the activation is -50.3% (inactive). To `CCc1cc2c(N3CCN(c4nnc(CC)s4)CC3)ncnc2s1` belongs 53.5% (active); to `C[C@H](CO)N1C[C@H](C)[C@H](CN(C)Cc2ccc(C(=O)O)cc2)Oc2ncc(-c3ccccc3)cc2C1=O`, -41.5% (inactive). On to `COCC(=O)Nc1ccc2c(c1)OC[C@@H](C)N(CCc1ccccc1)C[C@H](C)[C@@H](OC)CN(C)C2=O`, for which the activation is -52.2% (inactive). Then `C[C@H](CO)N1C[C@H](C)[C@@H](CN(C)Cc2cccnc2)Oc2cc(C3=CCCC3)ccc2S1(=O)=O`, with -50.5% (inactive). Then `Cc1cc(C)nc(S/C=C/C(=O)c2ccccc2)n1`, with 63.2% (active). Then `Cc1nc2ccccc2c(=O)n1NC(=O)c1ccc(Cl)c([N+](=O)[O-])c1`, with -44.8% (inactive); and `CCN(CC)C(=O)c1ccc(O)c(OC)c1`, with -55.9% (inactive); and `COc1ccc(CC(NC(C)=O)C(=O)N2CCN(C(=O)Nc3cccc(Cl)c3)CC2)cc1OC` (stereo not given), with -50.7% (inactive). Take `CCOC(=O)CSc1nccc(N(C)C)c1C#N`: the activation was -9.86% (inactive). To `NC(=O)Cc1ccc2c(c1)[nH]c1ccccc12` belongs 116% (active); to `CCOC(=O)c1ccc2[nH]c(C)c(CN3CCN(C)CC3)c(=O)c2c1`, -59.3% (inactive); to `Clc1ccc(-c2nnc(-c3ccccc3)nc2N2CCSCC2)cc1`, 80.9% (active). Then `Cc1cccc(-c2ccc(C3[C@@H]4CN(C(=O)Nc5ccc(C(F)(F)F)cc5)C[C@H]3N4)cc2)c1` (stereo not given in full), with -92.4% (inactive) and -92.8% (inactive); and `Cc1cccc(C2C3=C(CCCC3=O)N=C3c4ccccc4C(=O)C32)c1` (stereo not given), with 80% (active); and `Cn1c2c(c(=O)n(C)c1=O)C(c1cccc(F)c1)C(C#N)=C(N)O2` (stereo not given), with -80.9% (inactive).

Source of the values: PubChem BioAssay AID651723 (Broad Institute, 2012).
